The target in assay [1] is T1, Sigma non-opioid intracellular receptor 1 (Cavia porcellus, UniProt Q60492). As to the kind of experiment: Displacement of [3H]-(+)pentazocine from sigma-1 receptor in guinea pig brain membranes after 120 mins by scintillation counting method. The class given is cell membranes.
Assay [2] addresses T2, Sigma intracellular receptor 2 (Rattus norvegicus, UniProt Q5U3Y7).
T2 sequence (Q5U3Y7 whole entry): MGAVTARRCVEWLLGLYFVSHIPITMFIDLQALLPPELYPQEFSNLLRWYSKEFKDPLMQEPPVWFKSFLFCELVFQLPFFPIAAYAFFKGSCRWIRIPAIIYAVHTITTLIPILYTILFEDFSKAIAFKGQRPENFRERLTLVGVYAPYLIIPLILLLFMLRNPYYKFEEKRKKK
As to the kind of experiment: Displacement of [3H]-Di-o-tolylguanidine from sigma-2 receptor in rat liver membranes after 120 mins by scintillation counting method. The class given is cell membranes. (Loss of bound radioactivity is the signal in a displacement assay; it reports binding, not function.)

In assay [3] the target is Glutamate receptor ionotropic, NMDA 2B (Homo sapiens) (UniProt Q13224). As to the kind of experiment: Displacement of [3H]ifenprodil from human GluN2B expressed in mouse L(tk-) cell membranes at 1 uM incubated for 120 mins by scintillation counting method relative to control. The gist of the method:
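Competition binding with [³H]ifenprodil on membranes of mouse fibroblast L(tk-) cells stably transfected with dexamethasone-inducible vectors for human GluN1a and human GluN2B; inhibition (%) of radioligand binding recorded at 1 μM test compound.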

Assay [4] in a line: Displacement of [3H]-(+)-MK-801 from NMDA PCP binding site in pig brain cortex membrane at 1 uM incubated for 120 mins by scintillation counting method relative to control. The format is cell membranes.
Assay [5] deals with Sigma non-opioid intracellular receptor 1 (Cavia porcellus) (UniProt Q60492). As to the kind of experiment: Displacement of [3H]-(+)pentazocine from sigma-1 receptor in guinea pig brain membranes after 120 mins by scintillation counting method relative to control. The format is cell membranes. On the set-up: concentration or dose not given beside the values.
Sequence of Sigma non-opioid intracellular receptor 1 (Cavia porcellus) (Q60492 whole entry): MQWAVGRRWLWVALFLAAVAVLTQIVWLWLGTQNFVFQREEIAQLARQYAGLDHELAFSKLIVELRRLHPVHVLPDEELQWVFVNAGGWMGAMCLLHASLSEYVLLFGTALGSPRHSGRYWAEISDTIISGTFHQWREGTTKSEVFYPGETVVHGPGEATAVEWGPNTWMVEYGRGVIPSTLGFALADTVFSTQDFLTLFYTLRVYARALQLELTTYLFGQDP
The target in assay [6] is T3, Sigma intracellular receptor 2 (Rattus norvegicus) (UniProt Q5U3Y7).
T3 sequence (whole entry): T2 sequence (Q5U3Y7 whole entry)
Briefly: Displacement of [3H]-Di-o-tolylguanidine from sigma-2 receptor in rat liver membranes after 120 mins by scintillation counting method relative to control. The class given is cell membranes. On the set-up: concentration or dose not given beside the values.

Assay [7] concerns the target Glutamate receptor ionotropic, NMDA 2B (Homo sapiens, UniProt Q05586+Q13224). As to the kind of experiment: Displacement of [3H]ifenprodil from human GluN2B expressed in mouse L(tk-) cell membranes co-expressing GluN1a incubated for 120 mins by scintillation counting method.
The species entered for assay [8] is Cavia porcellus. As to the kind of experiment: Displacement of [3H]-(+)-MK-801 from NMDA PCP binding site in pig brain cortex membrane at 1 uM incubated for 150 mins by scintillation counting method relative to control. The class given is cell membranes.
The target in assay [9] is T1, Sigma non-opioid intracellular receptor 1. Briefly: Displacement of [3H]-(+)pentazocine from sigma-1 receptor in guinea pig brain membranes after 180 mins by scintillation counting method. The format is cell membranes.
The target in assay [10] is T2, Sigma intracellular receptor 2. Briefly: Displacement of [3H]-Di-o-tolylguanidine from sigma-2 receptor in rat liver membranes after 180 mins by scintillation counting method. The format is cell membranes.

The structures appear in SMILES notation.

T1 sequence (Q60492 whole entry): as above
Sequence of Glutamate receptor ionotropic, NMDA 2B (Homo sapiens) (Q13224 27-1484 limits assumed): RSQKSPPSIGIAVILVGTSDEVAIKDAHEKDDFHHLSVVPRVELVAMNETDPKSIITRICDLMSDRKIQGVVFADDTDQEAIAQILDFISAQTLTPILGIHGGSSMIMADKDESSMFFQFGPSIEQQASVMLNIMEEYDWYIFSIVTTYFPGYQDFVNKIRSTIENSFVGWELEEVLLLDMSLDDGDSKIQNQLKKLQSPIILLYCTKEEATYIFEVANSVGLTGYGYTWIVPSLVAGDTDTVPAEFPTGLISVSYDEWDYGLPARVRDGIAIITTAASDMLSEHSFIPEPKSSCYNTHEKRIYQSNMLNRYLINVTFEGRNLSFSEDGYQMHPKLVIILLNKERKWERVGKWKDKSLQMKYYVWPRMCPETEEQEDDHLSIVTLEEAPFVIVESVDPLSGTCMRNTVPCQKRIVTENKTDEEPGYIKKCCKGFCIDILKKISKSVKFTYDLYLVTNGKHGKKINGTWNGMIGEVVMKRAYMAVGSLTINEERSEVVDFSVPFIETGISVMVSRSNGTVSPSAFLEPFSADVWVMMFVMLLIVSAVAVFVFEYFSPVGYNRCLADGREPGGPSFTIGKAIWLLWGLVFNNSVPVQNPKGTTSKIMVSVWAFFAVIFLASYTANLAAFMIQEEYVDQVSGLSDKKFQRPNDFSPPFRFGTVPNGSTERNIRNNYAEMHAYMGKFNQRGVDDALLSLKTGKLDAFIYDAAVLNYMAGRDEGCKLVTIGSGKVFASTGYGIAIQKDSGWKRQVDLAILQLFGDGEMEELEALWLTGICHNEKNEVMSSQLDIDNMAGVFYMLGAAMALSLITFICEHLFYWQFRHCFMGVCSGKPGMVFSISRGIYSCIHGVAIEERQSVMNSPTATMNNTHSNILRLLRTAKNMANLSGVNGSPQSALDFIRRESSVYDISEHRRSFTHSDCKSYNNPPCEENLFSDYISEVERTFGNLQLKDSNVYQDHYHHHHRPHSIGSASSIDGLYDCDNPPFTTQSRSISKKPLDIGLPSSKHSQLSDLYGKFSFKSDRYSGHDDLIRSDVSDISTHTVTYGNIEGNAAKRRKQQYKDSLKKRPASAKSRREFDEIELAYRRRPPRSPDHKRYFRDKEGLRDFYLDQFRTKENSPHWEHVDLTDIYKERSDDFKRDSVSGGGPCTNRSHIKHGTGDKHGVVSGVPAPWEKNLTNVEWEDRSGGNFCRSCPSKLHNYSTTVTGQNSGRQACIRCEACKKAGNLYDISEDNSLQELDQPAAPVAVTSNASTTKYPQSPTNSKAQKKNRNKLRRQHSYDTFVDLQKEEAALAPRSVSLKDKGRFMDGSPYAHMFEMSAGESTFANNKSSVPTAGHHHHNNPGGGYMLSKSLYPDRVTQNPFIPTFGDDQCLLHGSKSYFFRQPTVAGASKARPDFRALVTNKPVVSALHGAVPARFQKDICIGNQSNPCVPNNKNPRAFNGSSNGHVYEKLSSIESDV
Sequence of Glutamate receptor ionotropic, NMDA 2B (Q13224 whole entry, one chain of several): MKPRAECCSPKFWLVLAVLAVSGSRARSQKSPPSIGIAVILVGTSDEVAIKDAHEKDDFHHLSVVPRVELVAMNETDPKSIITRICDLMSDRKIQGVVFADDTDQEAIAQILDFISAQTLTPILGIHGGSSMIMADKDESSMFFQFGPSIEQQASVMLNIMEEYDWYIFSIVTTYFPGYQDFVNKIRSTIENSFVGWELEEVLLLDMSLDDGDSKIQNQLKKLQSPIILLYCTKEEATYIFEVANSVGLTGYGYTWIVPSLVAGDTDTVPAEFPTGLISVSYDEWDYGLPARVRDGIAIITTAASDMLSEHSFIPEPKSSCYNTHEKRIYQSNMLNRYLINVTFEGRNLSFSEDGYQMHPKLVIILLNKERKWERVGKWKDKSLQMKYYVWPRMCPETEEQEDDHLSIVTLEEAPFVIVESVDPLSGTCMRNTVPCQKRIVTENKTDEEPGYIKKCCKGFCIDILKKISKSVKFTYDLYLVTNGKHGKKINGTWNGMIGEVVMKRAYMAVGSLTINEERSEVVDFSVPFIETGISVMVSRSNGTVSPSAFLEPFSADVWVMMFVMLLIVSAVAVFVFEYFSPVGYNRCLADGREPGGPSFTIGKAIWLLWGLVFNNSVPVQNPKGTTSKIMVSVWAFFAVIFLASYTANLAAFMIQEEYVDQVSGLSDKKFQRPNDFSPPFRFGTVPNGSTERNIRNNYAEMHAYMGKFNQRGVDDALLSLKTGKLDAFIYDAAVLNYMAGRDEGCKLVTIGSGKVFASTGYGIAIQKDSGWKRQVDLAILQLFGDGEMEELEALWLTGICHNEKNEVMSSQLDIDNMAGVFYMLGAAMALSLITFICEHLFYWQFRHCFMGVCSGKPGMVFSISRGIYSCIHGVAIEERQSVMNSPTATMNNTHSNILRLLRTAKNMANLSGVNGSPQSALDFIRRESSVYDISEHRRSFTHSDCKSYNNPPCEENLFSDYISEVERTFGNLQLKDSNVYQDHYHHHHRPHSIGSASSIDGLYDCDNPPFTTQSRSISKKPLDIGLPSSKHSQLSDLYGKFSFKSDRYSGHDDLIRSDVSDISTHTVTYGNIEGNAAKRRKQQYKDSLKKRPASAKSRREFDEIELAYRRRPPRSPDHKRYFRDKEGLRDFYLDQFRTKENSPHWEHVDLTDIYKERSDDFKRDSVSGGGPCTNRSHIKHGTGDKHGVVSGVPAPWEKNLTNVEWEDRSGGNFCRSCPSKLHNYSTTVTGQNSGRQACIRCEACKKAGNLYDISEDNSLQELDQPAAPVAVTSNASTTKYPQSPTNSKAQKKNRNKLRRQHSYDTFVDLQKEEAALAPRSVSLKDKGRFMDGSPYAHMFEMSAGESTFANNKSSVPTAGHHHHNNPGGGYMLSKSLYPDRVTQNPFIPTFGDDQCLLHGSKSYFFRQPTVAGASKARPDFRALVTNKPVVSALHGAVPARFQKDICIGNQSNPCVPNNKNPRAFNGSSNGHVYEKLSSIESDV

In the case of `COc1ccc2c(c1)CCN(CCCCc1cccs1)CC2O` (centres undefined), the Ki in [1] worked out at 340 nM; in assay [2], 562 nM. The inhibition stood at 20% in assay [3] and 0% in assay [4].
In the case of `COc1ccc2c(c1)CCN(CCC#Cc1cccc(OCCF)c1)CC2O` (centres undefined), the inhibition in assay [3] is 3%; in [4], 0%; in assay [5], 9%; in [6] it was 23%.
With `Oc1ccc2c(c1)CCN(CCCCc1ccc(OCCF)cc1)CC2O` (centres undefined), the Ki is 193 nM in assay [7], 705 nM in assay [1] and 79 nM in assay [2]. Further, in [4], the inhibition was 0%.
For `OC1CN(CCC#Cc2ccc(OCCF)cc2)CCc2cc(OCc3ccccc3)ccc21` (centres undefined), the inhibition in [3] is 0%; in assay [4], 0%; in assay [5], 0%; in assay [6], 12%.
In the case of `COc1ccc2c(c1)CCN(CCC#Cc1cccs1)CC2O` (centres undefined), the inhibition came to 13% in [3], 0% in [4], 21% in assay [5] and 20% in [6].
For `COc1ccc2c(c1)CCN(CCCCc1cccnc1)CC2O` (centres undefined), the Ki in assay [1] worked out at 274 nM; in assay [2] it was 397 nM. Besides, the inhibition in assay [3] and in assay [4] was 0% in each case.
As for `COc1ccc2c(c1)CCN(CCCCc1ccccc1OCCF)CC2O` (centres undefined), the Ki in assay [1] was 715 nM; in assay [2] it was 593 nM. For the same compound, the figures for the inhibition in assay [3] and in assay [4] were 19% and 0%, respectively.
Turning to `COc1ccc2c(c1)CCN(CCC#Cc1ccc(OCCF)cc1)CC2O` (centres undefined), the Ki in assay [1] was 701 nM. In addition, the results for the inhibition in assay [3], in [4] and in [6] were 3%, 0% and 12%, respectively.
For `COc1ccc2c(c1)CCN(CCC#Cc1cccnc1)CC2O` (centres undefined), the inhibition in [3] stood at 1%; in assay [4], 0%; in assay [5], 5%; in [6], 9%.
The matching figures for `COc1ccc2c(c1)CCN(CCCCc1cn(CCF)nn1)CC2O` (centres undefined): 0%, 0%, 28% and 0%.
As for `COc1ccc2c(c1)CCN(CCC#Cc1nccs1)CC2O` (centres undefined), the inhibition in [3], in [4], in assay [5] and in [6] was 0% each time.
Consider `COc1ccc2c(c1)CCN(CCCC#Cc1ccccc1)CC2O` (centres undefined), for which the Ki was found to be 460 nM in assay [7], 164 nM in [1] and 878 nM in assay [2]. Further, the inhibition in [4] was 9%.
Regarding `COc1ccc2c(c1)CCN(CCCCc1ccccc1)CC2O` (centres undefined), in assay [8], the inhibition came out at 25%. For the same compound, the figures for the Ki in assay [9] and in assay [10] were 211 nM and 96 nM, respectively.
In turn, `COc1ccc2c(c1)CCN(CCC#Cc1ccccc1)CC2O` (centres undefined) returned a Ki in assay [1] of 565 nM. The figures for the inhibition in [3], in assay [4] and in assay [6] were 18%, 15% and 15%, respectively.
`COc1ccc2c(c1)CCN(CCC#Cc1ccccc1OCCF)CC2O` (centres undefined): the inhibition in [3] worked out at 4%; in assay [4], 4%; in assay [5], 31%; in [6], 22%.

As a reminder, the Ki is a dissociation constant, usually derived from enzyme kinetics or from competition with a known ligand. Usually inhibition stands for the percentage by which the read-out fell short of the control.

Values taken from ChEMBL document CHEMBL4346734, “Modification of the 4-phenylbutyl side chain of potent 3-benzazepine-based GluN2B receptor antagonists” (Bioorg Med Chem, 2019).
